Data set [1] can be described thus: Drug level in po dosed cynomolgus monkey plasma measured up to 24 hrs post dose by LC-MS/MS analysis. The conditions noted are these: in vivo. It counts as ADME, organism-based, Macaca fascicularis.
Data set [2] in a line: Toxicity in cynomolgus monkey assessed as gross behavioral abnormality at 0.3 to 10 mg/kg, po measured up to 24 hrs post dose. Type of data set: organism-based, Macaca fascicularis. The conditions noted are these: in vivo. In short, it runs like this:
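Cynomolgus monkeys (n = 3/group) received an oral dose of 0.4, 1.5, 4.7 or 15.7 μmol/kg in 5% Solutol/20% Captisol in 25 mM PBS, pH 2. CSF was drawn via subcutaneous ports and blood sampled predose and at 0.5–24 h.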

Data set [3] is described as follows: Intrinsic clearance in human. It counts as ADME.
The nature of data set [4]: Drug level in po dosed Sprague-Dawley rat CSF measured 2 hrs post dose by LC-MS/MS analysis. It counts as ADME, organism-based, Cerebrospinal fluid. The following applies: in vivo.
The nature of data set [5]: Volume of distribution at steady state in Sprague-Dawley rat at 10 mg/kg, po or 2 mg/kg, iv administered as single dose measured up to 24 hrs post dose by LC-MS/MS analysis. It counts as ADME, organism-based. The conditions noted are these: in vivo, read-out: Vdss. The method in brief: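 Groups of three drug-naive adult male Sprague–Dawley rats, single dose: IV 3.1 μmol/kg in 5% DMSO/10% Solutol in saline (5 mL/kg), or PO 15.7 μmol/kg in 5% Solutol/10% Captisol in 25 mM PBS adjusted to pH 2 with HCl. Plasma concentration–time data give the parameters; mean ± SD.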

Data set [6] in a line: Tmax in cynomolgus monkey plasma at 5 mg/kg, po by LC-MS/MS analysis. It counts as ADME, organism-based, Macaca fascicularis. In short, it runs like this:
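Three female cynomolgus monkeys per group, single dose: IV 1.5 μmol/kg in 5% DMSO/10% Solutol in saline, pH 6.5 (2 mL/kg), or PO 7.8 μmol/kg in 5% Solutol in 20% Captisol, 25 mM PBS, pH 2 (5 mL/kg). Parameters come from plasma concentration–time data; mean ± SD.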

Data set [7] is described as follows: Drug level in cynomolgus monkey plasma at 10 mg/kg, po measured at 8 hrs post dose by LC-MS/MS analysis. It counts as ADME, organism-based, Macaca fascicularis.
Data set [8] addresses Voltage-gated inwardly rectifying potassium channel KCNH2 (Homo sapiens, UniProt Q12809). As to the kind of experiment: Inhibition of human ERG channel expressed in HEK293 cells by patch clamp assay. It counts as cell-based. In short, it runs like this: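 PatchXpress patch-clamp on HEK293 cells stably expressing hERG. Five-point concentration-response, n = 3.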
The nature of data set [9]: Drug level in cynomolgus monkey plasma at 10 mg/kg, po measured at 0.5 hr post dose by LC-MS/MS analysis. Type of data set: ADME, organism-based, Macaca fascicularis. In short, it runs like this: (§1)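 Cynomolgus monkeys (n = 3/group) fitted with subcutaneous CSF ports were dosed orally at 0.4−15.7 μmol/kg in 5% Solutol plus 20% Captisol in 25 mM PBS, pH 2. CSF (about 0.30 mL) and blood were sampled predose and at 0.5, 1, 2, 3, 4, 8, 12 and 24 h. Quantitation limit 1.0 ng/mL; mean ± SD.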

The nature of data set [10]: Drug level in cynomolgus monkey plasma at 3 mg/kg, po measured at 12 hrs post dose by LC-MS/MS analysis. It counts as ADME, organism-based, Macaca fascicularis.
Data set [11] can be described thus: Drug level in cynomolgus monkey plasma at 10 mg/kg, po measured at 12 hrs post dose by LC-MS/MS analysis. It counts as ADME, organism-based, Macaca fascicularis. The method in brief:
as §1

The nature of data set [12]: Drug level in cynomolgus monkey CSF at 10 mg/kg, po measured at 12 hrs post dose by LC-MS/MS analysis. It counts as ADME, organism-based, Macaca fascicularis, Cerebrospinal fluid. The conditions noted are these: read-out: Drug uptake. The method in brief: as §1
Data set [13] in a line: Drug level in cynomolgus monkey plasma at 3 mg/kg, po measured at 1 hr post dose by LC-MS/MS analysis. It counts as ADME, organism-based, Macaca fascicularis.
Data set [14] can be described thus: Apparent permeability from basolateral to apical side in human Caco2 cells. It counts as ADME, cell-based. The following applies: Caco-2. The method in brief: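 Caco-2 monolayer permeability measured in both the A-to-B and B-to-A directions and reported as P_app (×10⁻⁶ cm/s).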
(Passage across Caco-2 layers is used to estimate intestinal permeability.)

A short description of data set [15]: AUClast in cynomolgus monkey plasma at 1 mg/kg, iv or 5 mg/kg, po measured up to 12 or 24 hrs post dose by LC-MS/MS analysis. It counts as ADME, organism-based, Macaca fascicularis. The method in brief:
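Single-dose PK in female cynomolgus monkeys, n = 3 per group: 1.5 μmol/kg IV in 5% DMSO/10% Solutol in saline, pH 6.5 (2 mL/kg), or 7.8 μmol/kg PO in 5% Solutol in 20% Captisol, 25 mM PBS, pH 2 (5 mL/kg). Plasma parameters reported as mean ± SD.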

The nature of data set [16]: Drug level in Sprague-Dawley rat CSF at 3 mg/kg, po qd for 5 days measured 2 hrs post last dose by LC-MS/MS analysis. It counts as ADME, organism-based, Cerebrospinal fluid. The conditions noted are these: read-out: Drug uptake. The method in brief:
(§2)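 Drug-naive Sprague−Dawley rats (n = 5/group) were dosed orally once daily for 5 days in 5% Solutol plus 20% Captisol in 25 mM PBS, pH 2, and sacrificed 2 h after the last dose. Drug was measured in CSF, brain and plasma; mean ± SEM.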

Data set [17] can be described thus: Drug level in Sprague-Dawley rat brain at 10 mg/kg, po qd for 5 days measured 2 hrs post last dose by LC-MS/MS analysis. Type of data set: ADME, organism-based. The following applies: read-out: Drug uptake. The method in brief:
as §2

In data set [18] the test system is Rattus norvegicus. As to the kind of experiment: In vivo inhibition of glycine transporter-1 in Sprague-Dawley rat assessed as CSF glycine level at 100 mg/kg, po measured 2 hrs post dose by LC-MS/MS analysis relative to control. It counts as functional. Further details: scale not given: the % may be the effect or the level left. In short, it runs like this: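 Drug-naive Sprague-Dawley rats, n = 5 per group, given acute oral doses of 0.4-160.9 μmol/kg (0.3-100 mg/kg). Vehicle was Solutol 5% in 20% Captisol / 25 mM PBS, pH 2. Killed 2 h post-dose. CSF glycine was quantified by LC-MS/MS with a deuterated-glycine standard and expressed as % vehicle control, mean ± SEM. Two-way ANOVA with Tukey test.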

Data set [19] is described as follows: Toxicity in Sprague-Dawley rat assessed as gross behavioral abnormality at 0.3 to 100 mg/kg, po. Type of data set: organism-based. The following applies: in vivo. In short, it runs like this: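 Drug-naive Sprague–Dawley rats (n = 5/group) received a single oral dose of 0.4–160.9 μmol/kg in 5% Solutol plus 20% Captisol in 25 mM PBS, pH 2, and were watched for gross behavioral abnormalities until sacrifice at 2 h.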

The subject of data set [20] is Rattus norvegicus. Kind of data set: In vivo inhibition of glycine transporter-1 in Sprague-Dawley rat assessed as increase in CSF glycine level at 1 to 10 mg/kg, po qd for 5 days measured 48 hrs post last dose by LC-MS/MS analysis. Type of data set: functional, organism-based. In short, it runs like this: (§3)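 Drug-naive Sprague-Dawley rats, n = 5 per group, dosed orally once daily for 5 days with vehicle or 1.6, 4.8 or 16.1 μmol/kg. Vehicle was 5% Solutol / 20% Captisol in 25 mM PBS, pH 2. Killed 2 h or 48 h after the last dose. CSF glycine was expressed as % of vehicle control (vehicle 2 h post last dose), mean ± SEM. Two-way ANOVA with Tukey test.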

Data set [21] deals with Rattus norvegicus. As to the kind of experiment: In vivo inhibition of glycine transporter-1 in Sprague-Dawley rat assessed as CSF glycine level at 10 mg/kg, po qd for 5 days measured 2 hrs post last dose by LC-MS/MS analysis relative to control. Type of data set: functional. Further details: scale not given: the % may be the effect or the level left. In short, it runs like this:
as §3

Data set [22] is described as follows: Drug level in Sprague-Dawley rat brain at 3 mg/kg, po qd for 5 days measured 2 hrs post last dose by LC-MS/MS analysis. It counts as ADME, organism-based. The conditions noted are these: read-out: Drug uptake. The method in brief: as §2

Calls of active or inactive are those of the source. The rule behind the calls is not given here. A value given as a limit tells only on which side of the number the result lay.

Chain of Voltage-gated inwardly rectifying potassium channel KCNH2 (Q12809 whole entry): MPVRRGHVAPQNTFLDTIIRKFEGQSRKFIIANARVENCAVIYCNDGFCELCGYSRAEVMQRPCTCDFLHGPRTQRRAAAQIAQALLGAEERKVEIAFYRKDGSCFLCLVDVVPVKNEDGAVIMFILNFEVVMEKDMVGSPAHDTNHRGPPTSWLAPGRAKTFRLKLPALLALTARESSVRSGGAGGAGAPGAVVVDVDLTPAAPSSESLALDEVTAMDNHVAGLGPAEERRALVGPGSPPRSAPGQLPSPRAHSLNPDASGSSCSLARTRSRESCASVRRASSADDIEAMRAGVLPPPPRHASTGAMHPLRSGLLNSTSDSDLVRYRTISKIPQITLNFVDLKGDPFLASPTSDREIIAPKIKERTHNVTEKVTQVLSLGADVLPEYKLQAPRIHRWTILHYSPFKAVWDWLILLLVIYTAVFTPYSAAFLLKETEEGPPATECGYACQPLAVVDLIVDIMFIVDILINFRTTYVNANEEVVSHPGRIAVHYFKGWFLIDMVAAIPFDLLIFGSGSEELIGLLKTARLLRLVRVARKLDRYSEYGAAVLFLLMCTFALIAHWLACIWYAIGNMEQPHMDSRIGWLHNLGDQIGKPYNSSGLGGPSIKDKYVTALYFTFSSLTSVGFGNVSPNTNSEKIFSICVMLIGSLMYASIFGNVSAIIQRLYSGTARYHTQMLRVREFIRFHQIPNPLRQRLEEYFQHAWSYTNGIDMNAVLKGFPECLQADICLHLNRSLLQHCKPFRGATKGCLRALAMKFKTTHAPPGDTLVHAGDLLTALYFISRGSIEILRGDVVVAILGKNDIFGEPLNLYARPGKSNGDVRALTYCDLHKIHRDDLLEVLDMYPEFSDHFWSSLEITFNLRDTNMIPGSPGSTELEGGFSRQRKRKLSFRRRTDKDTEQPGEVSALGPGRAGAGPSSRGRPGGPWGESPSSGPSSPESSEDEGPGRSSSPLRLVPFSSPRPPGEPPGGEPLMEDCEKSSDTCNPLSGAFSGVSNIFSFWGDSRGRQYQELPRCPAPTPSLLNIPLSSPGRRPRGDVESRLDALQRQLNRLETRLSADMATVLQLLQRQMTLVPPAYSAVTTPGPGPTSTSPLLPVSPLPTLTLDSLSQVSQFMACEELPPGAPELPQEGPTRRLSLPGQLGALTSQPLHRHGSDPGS

For orientation: Tmax means the time at which the peak concentration occurs. Broadly, the IC50 is the concentration at which inhibition is half-maximal. Usually Papp B→A stands for how fast a substance crosses the layer from the basolateral side. For orientation: AUC(0-t) means the area under the concentration-time curve up to a stated or last time point. As for `CC(NC(=O)c1ccc(C(F)(F)F)cc1Cl)C1(N2CCN(S(=O)(=O)c3cn(C)nn3)CC2)CCC(F)(F)CC1.Cl` (single isomer, unassigned; (+)), the Drug uptake result in data set [1] and in [4] was “Dose-dependent effect” throughout. The Activity result in data set [2] is on record as “Non-Toxic”. Also, in data set [3], the CL is 4 microL/ml/min. For the same compound, in data set [5], the Vd amounted to 1.75 L/kg. Moreover, the Tmax in [6] stood at 1.67 h. Besides, in data set [7], the concentration at 8 h worked out at 156 ng/mL. This compound showed a half-inhibitory concentration (IC50) in [8] of 20.2 µM. This compound also came in with a concentration at 0.5 h in [9] of 67.9 ng/mL. In addition, the concentration at 12 h in data set [10] was less than 1 ng/mL; in data set [11], 135 ng/mL; in data set [12] it was 5 ng/mL. Further, the concentration at 1 h in data set [13] was 3.6 ng/mL. In data set [14], the Papp B→A stood at 47.4 ×10⁻⁶ cm/s. This compound gave an AUC(0-t) at 24 h in [15] of 690 ng·h/mL.

`Cl.Cn1cc(S(=O)(=O)N2CCN(C3(CNC(=O)c4ccc(C(F)(F)F)cc4Cl)CCC(F)(F)CC3)CC2)nn1`: the concentration at 2 h in data set [16] was found to be 1.1 nM; in data set [17] it was 69.4 nM; in data set [22], 44.8 nM. In addition, the Activity is 329.1% with Rattus norvegicus [18], “Non-Toxic” in data set [19] and 315% in the data set on Rattus norvegicus [21]. Besides, the inhibition result in the data set on Rattus norvegicus [20] was “inactive”.

Source of the values: ChEMBL document CHEMBL4428077, “Synthesis and Biological Evaluation of N-((1-(4-(Sulfonyl)piperazin-1-yl)cycloalkyl)methyl)benzamide Inhibitors of Glycine Transporter-1” (J Med Chem, 2016).
